The test system of one test is E. coli DH10B blaCTX-M-9. It is filed as cell-based. Conditions: Escherichia coli, read-out: MIC of FEP, E. coli, DH10B blaCTX-M-9.
In test [1] the test system is P. aeruginosa 18SH strain, blaPDC. Type of test: cell-based. Conditions: Pseudomonas aeruginosa, read-out: MIC of CAZ, P. aer. 18SH blaPDC. The method, boiled down:
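CLSI broth microdilution in Mueller-Hinton broth, with inoculum at 6 × 10^4 cfu/mL final. Ceftazidime was tested from 128 to 0.06 μg/mL, with test compound held constant at 4 μg/mL. Plates were incubated overnight at 37 °C and MICs were recorded the next day.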

By MIC is commonly meant the smallest concentration in the dilution series that meets the test's criterion for growth inhibition.

For `CO/N=C(\C(=O)N[C@@H]1C(=O)N2C(C(=O)[O-])=C(C[N+]3(C)CCCC3)CS[C@H]12)c1csc(N)n1` [FEP, cefepime], the MIC in the test with E. coli DH10B blaCTX-M-9 was 8 µg/mL. As for `CC(C)(O/N=C(\C(=O)N[C@@H]1C(=O)N2C(C(=O)[O-])=C(C[n+]3ccccc3)CS[C@H]12)c1csc(N)n1)C(=O)O` [CAZ, ceftazidime], the minimum inhibitory concentration (MIC) in test [1] is 64 µg/mL.

Values taken from PMC7458062 (ACS Infectious Diseases, 2020).
